Screening results as filed in PubChem.
Compounds with a hit are over-represented: about 3.3% of the library has one in this group of screens.
SENP1 FRET inh: human SENP1 catalytic domain inhibitors, primary screen, biochemical, FRET, uHTS; Sentrin-specific protease 1 (Homo sapiens), Q9P0U3; recombinant SENP1 catalytic domain, CyPet-SUMO1-YPet FRET cleavage; inhibition, % at 10 µM; actives 0.21% (n = 360,000);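 active means inhibition at least 30% at 10 µM, raw YFP signal under a set limit, fluorescence ratio 0.5 to 1.5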
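Compound: 10 µM single point, 0.5% DMSO; Test system: hSENP1 catalytic domain, recombinant; Timing: 50 min reaction at room temperature; Technique: FRET, CFP and YFP emission; Control set: no-enzyme wells low, DMSO-plus-enzyme wells high control.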
NRP1-CendR mod: modulators of CendR peptide binding to NRP-1, primary screen, biochemical, fluorescence polarization, uHTS; inhibition, % at 25 µM; FAM-RPARPAR peptide binding to NRP-1; AID 602438, 2012; actives 0.85% (n = 360,000);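 active means inhibition or corrected inhibition above about 18%, plus a signal ratio from 0.5 to 1.5, limit read from the data, passing the limit was not always enough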
SENP6 block: SENP6 protease inhibitors, primary screen, biochemical, luminescence, uHTS | Sentrin-specific protease 6 (Homo sapiens), Q9GZR1 | Recombinant SENP6 catalytic domain, aminoluciferin luminescence | inhibition, % at 10 µM | actives 1.8% (n = 330,000);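 active means inhibition above about 50% at the single tested dose, limit read from the data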
SENP8 block-1: human SENP8 protease inhibitors, primary screen, biochemical, fluorescence, Nedd8 protein substrate, uHTS. actives 0.64% (n = 360,000). recombinant SENP8. AID 602440, 2012. inhibition, % at 20 µM. Sentrin-specific protease 8 (Homo sapiens), Q96LD8; in the data active means inhibition mostly above about 40%, no sharp cut-off; inactive means mostly below about 27%
Target sequence (Q96LD8 whole entry, looked up): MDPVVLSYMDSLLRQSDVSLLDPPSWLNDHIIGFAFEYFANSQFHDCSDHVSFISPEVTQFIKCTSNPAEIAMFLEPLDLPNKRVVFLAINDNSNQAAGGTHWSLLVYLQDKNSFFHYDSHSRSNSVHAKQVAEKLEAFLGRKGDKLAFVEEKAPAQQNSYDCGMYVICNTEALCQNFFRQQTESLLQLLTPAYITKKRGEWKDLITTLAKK
SENP8 block-2: SENP8 protease inhibitors, primary screen, biochemical, luminescence | Sentrin-specific protease 8 (Homo sapiens), Q96LD8 | purified SENP8, Z-RLRGG-aminoluciferin cleavage | inhibition, % at 10 µM | actives 1.2% (n = 330,000) | AID 2540, 2010; in the data active means inhibition above about 50%
SENP7 block: SENP7 protease inhibitors, primary screen, biochemical, luminescence, uHTS; Sentrin-specific protease 7 (Homo sapiens), Q9BQF6; AID 434973, 2010; actives 1.5% (n = 330,000); inhibition, % at 5 µM; recombinant SENP7, Z-RLRGG-aminoluciferin luminescence, 40 min;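 active means inhibition above about 50% at the single test dose, limit read from the data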
Target sequence (Q9BQF6 706-1050 limits assumed): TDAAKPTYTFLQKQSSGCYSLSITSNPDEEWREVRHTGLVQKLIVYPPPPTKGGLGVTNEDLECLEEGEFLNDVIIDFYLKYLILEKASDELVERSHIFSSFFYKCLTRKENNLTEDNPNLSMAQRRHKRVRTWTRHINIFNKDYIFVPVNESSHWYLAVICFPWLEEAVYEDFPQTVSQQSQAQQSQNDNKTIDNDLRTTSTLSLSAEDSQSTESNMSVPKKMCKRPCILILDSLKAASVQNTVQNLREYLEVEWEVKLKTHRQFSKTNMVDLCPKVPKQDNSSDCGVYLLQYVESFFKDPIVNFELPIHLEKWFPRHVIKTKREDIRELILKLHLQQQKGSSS
SENP8 conf: SENP8 protease inhibitors, retest, confirmation, biochemical, luminescence, single concentration; actives 40% (n = 6,200); Recombinant SENP8, Z-RLRGG-aminoluciferin luminescence, 60 min; shares compounds with SENP7 block; inhibition, % at 12.5 µM;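 active means mean inhibition across replicates above about 50%, limit read from the data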
SENP6 confirm: SENP6 protease inhibitors, confirmation, biochemical, luminescence, single concentration | shares compounds with SENP7 block | recombinant SENP6, Z-RLRGG-aminoluciferin luminescence | inhibition, % at 12.5 µM | actives 58% (n = 6,200) | AID 488915, 2010
SENP7 confirm: SENP7 protease inhibitors, retest, confirmation, biochemical, luminescence, single concentration; shares compounds with SENP7 block; recombinant SENP7, Z-RLRGG-aminoluciferin luminescence, 40 min; inhibition, % at 12.5 µM; actives 69% (n = 6,200); AID 488917, 2010
Casp3 select: caspase-3 protease inhibitors, confirmation, selectivity assay for SENP inhibitor project, biochemical, single concentration | shares compounds with SENP7 block | purified caspase-3, Z-DEVD-aminoluciferin luminescence, 60 min | inhibition, % at 12.5 µM | actives 60% (n = 6,200) | AID 488918, 2010;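 active means mean inhibition above about 50%, limit read from the data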
SENP luc ctr: luminescence interference (SENP counter-screen). shares compounds with SENP7 block. Pre-incubated SENP8/Z-RLRGG-aminoluciferin, luciferase luminescence interference. inhibition, % at 12.5 µM. actives 39% (n = 6,200);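 active means mean inhibition above about 50% when retested at one dose, limit read from the data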
Numbers stand for hits; . = inactive; / = not tested or not shown.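 How the source made its calls, unless noted: active means mean inhibition above about 50% in the one-dose retest (limit read from the data); inactive means the rest.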

SMILES	SENP1 FRET inh	NRP1-CendR mod	SENP6 block	SENP8 block-1	SENP8 block-2	SENP7 block	SENP8 conf	SENP6 confirm	SENP7 confirm	Casp3 select	SENP luc ctr
CC(C)c1ccc2oc(-c3ccc(NC(=O)c4ncn[nH]4)cc3)nc2c1	.	.	.	.	.	.	/	/	/	/	/
O=C(/C=C/Nc1ccc(F)cc1)c1ccco1	.	.	83	.	74	69	84	82	96	89	79
CC(=O)Oc1ccc(/C=C2/Oc3ccccc3C2=O)cc1	.	.	87	.	83	78	.	61	.	71	.
Oc1ccc(-c2nc3ccccn3c2NCc2ccco2)cc1	.	.	56	.	.	.	.	.	61	.	.
Nc1nc2ccc(Cl)cc2cc1C(=O)NCCCN1CCOCC1	.	.	/	.	/	/	/	/	/	/	/
Cc1ccccc1C(=O)N1CCC(C(=O)Nc2ccccn2)CC1	.	.	.	.	.	.	/	/	/	/	/
O=C1/C(=C/c2ccccc2)Oc2cc(OC(=O)N3CCOCC3)ccc21	.	.	.	.	.	.	/	/	/	/	/
COc1cccc(CNC(=O)c2ccc(S(=O)(=O)N3CCCCC3)cc2)c1	.	.	/	.	/	/	/	/	/	/	/
Cn1c(SCc2ccc3c(c2)OCO3)nnc1-c1ccccc1	.	.	.	.	.	.	/	/	/	/	/
CCOc1cccc(/C=C/c2ccc3cccc(O)c3n2)c1O	.	.	.	.	54.9	63.9	.	59.4	85.2	/	.
COc1ccc2[nH]c3c(c2c1)CCN1C(=O)C(CC(=O)NCc2cccc(C(F)(F)F)c2)C[C@H](C(=O)N(C(C)C)C(C)C)[C@@]31C (some centres not stated)	.	.	/	.	/	.	/	/	/	/	/
O=C(COC(=O)c1ccccc1)c1ccc(Br)cc1	.	.	86	.	83	.	.	64	87	63	.
CC(C)c1ccc(CNc2ccc([N+](=O)[O-])cn2)cc1	.	.	.	.	.	.	/	/	/	/	/
Cc1ccccc1COc1ccc2oc(C)c(C(=O)O)c2c1	.	.	.	.	.	.	/	/	/	/	/
COC(=O)c1ccccc1NC(=O)Cn1cnc2c(cnn2-c2ccc(C)c(C)c2)c1=O	/	/	.	/	.	.	/	/	/	/	/
CC(C)c1ccc(C2CC(=O)c3cnc(N4CCc5ccccc5C4)nc3C2)cc1 (configuration not stated)	.	.	.	.	.	.	/	/	/	/	/
CC(C)(C)c1ccc(C(=O)O/N=C(\N)c2ccccc2)cc1	.	.	93	.	90	95	96	96	102	92	.
C[C@H](NC(=O)c1cccc([N+](=O)[O-])c1)C(=O)OCC(=O)c1ccccc1Br	.	.	.	.	.	.	/	/	/	/	/
O=C(CSc1nnc2ccccn12)Nc1ccc2c(c1)OCO2	.	.	.	.	.	.	/	/	/	/	/
Oc1cccc(N2Cc3ccccc3C2)c1	.	.	.	.	.	.	/	/	/	/	/
Nn1c(SCc2ccccc2)nc2c(cnn2-c2ccccc2)c1=O	.	22.3	62.0	.	.	.	.	.	63.8	.	.
Cc1noc(C)c1CSc1nc2ccccc2[nH]1	.	.	.	.	.	.	/	/	/	/	/
O=c1oc2ccccc2cc1-c1nc2c(s1)CCCC2	.	.	.	.	94	99	.	.	100	84	.
C/C(=N/OC(=O)c1ccccc1)c1oc(C)nc1C	.	.	62	.	.	78	67	67	90	87	52
C(#CC1CCCCC1)c1ccc2c(c1)COc1c3ccccc3nn1-2	.	.	.	.	.	.	/	/	/	/	/
SMILES	SENP1 FRET inh	NRP1-CendR mod	SENP6 block	SENP8 block-1	SENP8 block-2	SENP7 block	SENP8 conf	SENP6 confirm	SENP7 confirm	Casp3 select	SENP luc ctr
Cc1ccc(C(=O)Nc2ccc3ncccc3c2)cc1	.	.	82	.	80	90	83	84	97	87	88
Cn1c(=O)c2c(SCc3ccccc3)nc(C3CC3)nc2n(C)c1=O	.	.	.	.	.	68	.	.	.	.	.
O=Cc1c[nH]c2ccc(S(=O)(=O)N3CCCCC3)cc12	.	.	/	.	/	/	/	/	/	/	/
Cc1ccc(-c2cnn(-c3ccccc3)c2N)cc1	.	.	91	.	89	95	93	94	101	95	62
COC(=O)c1cc([N+](=O)[O-])c(C)c(C)n1	.	.	/	.	/	/	/	/	/	/	/
COc1ccc2nc(N3CCC(C)CC3)c(C#N)cc2c1	.	.	72	.	.	.	.	.	.	.	.
NS(=O)(=O)c1ccc(CCNC(=O)c2cccc(S(=O)(=O)N3CCc4ccccc43)c2)cc1	.	.	/	.	/	/	/	/	/	/	/
c1ccc(-c2noc(-c3ccc4c(c3)OCO4)n2)cc1	.	.	97	.	93	100	92	88	96	94	.
O=C(CSc1ncnc2c1cnn2-c1cccc(Cl)c1)NCC1CCCO1 (configuration not stated)	.	.	88.9	.	87.4	.	.	.	.	.	.
O=C1CSC2=NCN(c3ccc4c(c3)OCO4)CN12	.	.	.	.	.	.	/	/	/	/	/
Cc1oc(-c2ccc3c(c2)OCCO3)cc1C(=O)NCC(=O)O	.	.	81	.	81	.	.	93	98	81	91
C(#Cc1ccc2c(c1)COc1c3ccccc3nn1-2)c1ccccc1	.	.	76.4	.	73.8	61.4	.	.	56.6	.	.
O=C(/C=C/Nc1ccc(F)cc1)c1ccc(Br)cc1	.	.	.	.	.	79	.	.	.	.	.
